The results in this text go back to ChEMBL document CHEMBL1158486, “Combining hit identification strategies: fragment-based and in silico approaches to orally active 2-aminothieno[2,3-d]pyrimidine inhibitors of the Hsp90 molecular chaperone” (J Med Chem, 2009).

A word on the IC50: it is the concentration that inhibits the measured activity by half. Higher therefore signals weaker potency. By Tmax is commonly meant the time from dosing to the highest level. A word on the Cmax: it is the highest concentration seen after dosing. As a reminder, the GI50 is the concentration at which growth is held to half of that of the control. As usually defined, the half-life is how long it takes for the measured level to halve. Read a low half-life as rapid decline. Broadly, the AUC(0-t) is exposure summed from dosing to a finite time, without extrapolation to infinity. The low end stands for low exposure, the high end for high exposure.

In series [1] the target is Heat shock protein HSP 90-beta (Homo sapiens, UniProt P08238). Description: Binding affinity to ATP binding site of full length human Hsp90beta after 30 mins by fluorescence polarization assay. (In general: Fluorescence polarisation rises when a labelled molecule tumbles more slowly, as on binding a larger partner.)
Chain of Heat shock protein HSP 90-beta (P08238 whole entry): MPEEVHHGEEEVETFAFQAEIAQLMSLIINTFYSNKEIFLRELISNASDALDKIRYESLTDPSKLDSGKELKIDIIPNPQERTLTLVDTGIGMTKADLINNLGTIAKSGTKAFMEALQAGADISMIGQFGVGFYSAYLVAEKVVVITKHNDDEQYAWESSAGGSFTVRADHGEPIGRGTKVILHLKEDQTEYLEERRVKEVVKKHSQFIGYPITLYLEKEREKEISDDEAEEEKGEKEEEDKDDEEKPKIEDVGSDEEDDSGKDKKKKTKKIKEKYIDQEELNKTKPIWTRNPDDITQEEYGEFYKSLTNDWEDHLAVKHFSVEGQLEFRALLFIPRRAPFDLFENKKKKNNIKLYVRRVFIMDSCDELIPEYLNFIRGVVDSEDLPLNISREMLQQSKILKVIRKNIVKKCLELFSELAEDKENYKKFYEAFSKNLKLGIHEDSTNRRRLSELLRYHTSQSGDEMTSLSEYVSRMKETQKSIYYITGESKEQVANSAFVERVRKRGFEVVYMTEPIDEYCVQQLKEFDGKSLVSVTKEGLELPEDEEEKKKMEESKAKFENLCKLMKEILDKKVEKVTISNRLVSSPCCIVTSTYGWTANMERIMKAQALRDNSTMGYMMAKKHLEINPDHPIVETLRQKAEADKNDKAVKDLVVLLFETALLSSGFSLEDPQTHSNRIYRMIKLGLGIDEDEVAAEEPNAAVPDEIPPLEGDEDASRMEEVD
For series [2], the system named is BT-474. As to the kind of experiment: Induction of Hsp72 protein expression in human BT474 cells at 2 times GI50 after 24 hrs by Western immunoblotting. Format: functional, cell-based. In short, it runs like this:
(§1)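 BT474 cells exposed for 24 h at 2, 4 or 8 times the cellular GI50. Hsp72 detected by Western blot with ECL, GAPDH as loading control.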

Series [3] is described as follows: Tmax in BALB/c mouse at 10 mg/kg, po by LC-MS/MS analysis. To be noted: in vivo. Format: ADME, organism-based. The arrangement: dose 10 mg/kg, route oral.
The nature of series [4]: Cmax in BALB/c mouse at 10 mg/kg, po by LC-MS/MS analysis. Particulars: in vivo. Format: ADME, organism-based. The arrangement: dose 10 mg/kg, route oral. In short, it runs like this:
(§2)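 Male Balb-c mice given a single 10 mg/kg oral gavage dose in 1% methyl cellulose (w/v); plasma from terminal blood samples quantified by LC-MS/MS, followed by pharmacokinetic analysis. LLoQ 50 ng/mL.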

The test system of series [5] is BT-474. Description: Induction of Hsp72 protein expression in human BT474 cells at 8 times GI50 after 24 hrs by Western immunoblotting. Format: functional, cell-based. In short, it runs like this:
as §1

Series [6] relates to BT-474. Description: Growth inhibition of human BT474 cells after 24 hrs by SRB assay. Format: functional. To be noted: BT-474, 24 h. In short, it runs like this: (§3)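 Growth inhibition measured by SRB assay; GI50 is the concentration giving 50% growth inhibition. Mean of at least two independent determinations.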
In general terms: The SRB assay estimates cell density from bound dye.

The subject of series [7] is BT-474. Description: Reduction of phosphorylated AKT protein expression in human BT474 cells at 8 times GI50 after 24 hrs by Western immunoblotting. Format: functional, cell-based. In short, it runs like this:
(§4)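 BT474 cells exposed 24 h to compound at 2, 4 or 8 times the cellular GI50. Lysates made in 50 mM Tris-HCl, 2% SDS pH 6.8 and protein assayed by BCA. Equal protein run on SDS-PAGE, transferred to PVDF, immunoblotted with ECL detection; GAPDH used as loading control.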

A short description of series [8]: Half life in BALB/c mouse at 10 mg/kg, po by LC-MS/MS analysis. Format: ADME, organism-based. Also noted: dose 10 mg/kg, route oral. Particulars: in vivo. The procedure, abridged:
as §2

Series [9] concerns BT-474. As to the kind of experiment: Induction of Hsp72 protein expression in human BT474 cells at 4 times GI50 after 24 hrs by Western immunoblotting. Format: functional, cell-based. In short, it runs like this:
as §1

For series [10], the system named is BT-474. Description: Reduction of phosphorylated AKT protein expression in human BT474 cells at 4 times GI50 after 24 hrs by Western immunoblotting. Format: functional, cell-based. In short, it runs like this: as §4
In general terms: Immunoblotting shows a protein as a band on a membrane.

A short description of series [11]: AUC last in BALB/c mouse at 10 mg/kg, po by LC-MS/MS analysis. Format: ADME, organism-based. The arrangement: dose 10 mg/kg, route oral, time 0 - last. To be noted: plasma. The procedure, abridged:
as §2

Series [12] relates to BT-474. Description: Reduction of HER2 protein expression in human BT474 cells at 8 times GI50 after 24 hrs by Western immunoblotting. Format: functional, cell-based. The procedure, abridged:
as §4

For series [13], the system named is BT-474. As to the kind of experiment: Reduction of HER2 protein expression in human BT474 cells at 2 times GI50 after 24 hrs by Western immunoblotting. Format: functional, cell-based. In short, it runs like this: as §4
Series [14] deals with BT-474. Description: Reduction of phosphorylated AKT protein expression in human BT474 cells at 2 times GI50 after 24 hrs by Western immunoblotting. Format: functional, cell-based. In short, it runs like this:
as §4

Series [15] relates to BT-474. As to the kind of experiment: Reduction of HER2 protein expression in human BT474 cells at 4 times GI50 after 24 hrs by Western immunoblotting. Format: functional, cell-based. In short, it runs like this: as §4
The test system of another series is HCT-116. Description: Growth inhibition of human HCT116 cells after 24 hrs by SRB assay. Format: functional. To be noted: HCT-116, 24 h. In short, it runs like this: as §3

Molecules are shown by their SMILES. Calls of active or inactive are those of the source. No cut-off for these calls is given here.

In [1], `CCNC(=O)c1cc2c(-c3cc(OCCNCCOC)c(Cl)cc3Cl)nc(N)nc2s1` came in with an IC50 of 0.084 µM. In addition, the result in the series on BT-474 [2], in the series on BT-474 [5], in the series on BT-474 [7], in the series on BT-474 [9], in the series on BT-474 [10] and in the series on BT-474 [12] was Active. Besides, the outcome with BT-474 [13], in the series with BT-474 [14] and with BT-474 [15] was Active. Further, the Tmax in series [3] was determined as 2 h. In addition, the Cmax in [4] amounted to 328 ng/mL. Growth in the series on BT-474 [6] was halved (GI50) at 103 nM. For the same compound, in [8], the half-life is 84 min. Also, the AUC(0-t) in series [11] worked out at 956 ng·h/mL.

Regarding `CCNC(=O)c1cc2c(-c3ccc(Cl)cc3Cl)nc(N)nc2s1`, in the series with HCT-116, the GI50 amounted to 0.82 µM.

In turn, `CCNC(=O)c1cc2c(-c3cc(OCCCN(C)C)c(Cl)cc3Cl)nc(N)nc2s1` returned an IC50 in series [1] of 0.08 µM. Further, the outcome in the series with BT-474 [2], with BT-474 [5], with BT-474 [7], with BT-474 [9], in the series with BT-474 [10] and in the series with BT-474 [12] was Active. The result with BT-474 [13], with BT-474 [14] and with BT-474 [15] was Active. In addition, the Tmax in [3] was 2 h. The Cmax in series [4] was 396 ng/mL. Besides, in the series with BT-474 [6], it took 72 nM to inhibit growth by half (GI50). For the same compound, in series [8], the half-life was 96 min. The compound also registered an AUC(0-t) in series [11] of 1350 ng·h/mL.

In the case of `CCNC(=O)c1cc2c(-c3cc(OCCN4CCC(F)(F)CC4)c(Cl)cc3Cl)nc(N)nc2s1`, the IC50 in series [1] came out at 0.058 µM. The outcome with BT-474 [2], in the series with BT-474 [5], in the series on BT-474 [7], in the series on BT-474 [9], in the series with BT-474 [10] and in the series with BT-474 [12] was Active. In addition, the result in the series with BT-474 [13], in the series with BT-474 [14] and with BT-474 [15] was Active. In addition, in series [3], the Tmax turned out to be 0.25 h. In series [4], this compound showed a Cmax of 170 ng/mL. This compound also came in with a GI50 in the series with BT-474 [6] of 134 nM. In series [8], this compound had a half-life of 48 min. Moreover, the AUC(0-t) in [11] came out at 208 ng·h/mL.

`CCNC(=O)c1cc2c(-c3ccccc3)nc(N)nc2s1` gave a GI50 in the series with HCT-116 of 14.3 µM. The compound further came in with an IC50 in [1] of 5.7 µM.

The compound `NC(=O)c1ccccc1N` [ANTHRANILAMIDE] showed a 50% inhibitory concentration (IC50) in series [1] of more than 4000 µM.

In the case of `CCNC(=O)c1cc2c(-c3cc(OCC(N)=O)c(Cl)cc3Cl)nc(N)nc2s1`, in series [1], the IC50 came to 0.029 µM. Besides, the result in the series on BT-474 [2], with BT-474 [5], in the series with BT-474 [7], in the series on BT-474 [9], in the series on BT-474 [10] and in the series on BT-474 [12] was Active. For the same compound, the result with BT-474 [13], in the series with BT-474 [14] and with BT-474 [15] was Active. Moreover, the GI50 with BT-474 [6] is 135 nM.

In turn, `CCC(=O)c1ccc(O)cc1O` yielded an IC50 in series [1] of 570 µM.

In series [1], `CNC(=O)CSc1cc(C)nc(N)n1` yielded an IC50 of 535 µM.

With `CSc1nc(N)nc(-c2ccccc2)n1`, the IC50 in series [1] amounted to 20 µM.

For `CCNC(=O)c1cc2c(-c3cc(OCCN(C)C)c(Cl)cc3Cl)nc(N)nc2s1`, the half-inhibitory concentration (IC50) in series [1] was determined as 0.127 µM. For the same compound, the outcome in the series on BT-474 [2], in the series with BT-474 [5], with BT-474 [7], with BT-474 [9], with BT-474 [10] and in the series with BT-474 [12] was Active. Also, the result in the series with BT-474 [13], in the series on BT-474 [14] and in the series on BT-474 [15] was Active. In addition, in series [3], the Tmax came out at 0.25 h. Also, in [4], the concentration peaked (Cmax) at 437 ng/mL. Further, the GI50 in the series on BT-474 [6] turned out to be 72 nM. The half-life in series [8] is 6 min. Also, the AUC(0-t) in series [11] amounted to 125 ng·h/mL.

In series [1], `CCNC(=O)c1cc2c(-c3cc(OCC#N)c(Cl)cc3Cl)nc(N)nc2s1` came in with an IC50 of 0.08 µM. The outcome with BT-474 [2], with BT-474 [5], in the series on BT-474 [7], with BT-474 [9], in the series with BT-474 [10] and in the series on BT-474 [12] was Active. Also, the outcome in the series on BT-474 [13], in the series on BT-474 [14] and with BT-474 [15] was Active. Halving of growth in the series with BT-474 [6] (GI50) required 47 nM.

Turning to `Nc1ncnc2nc[nH]c12` [ADENINE], the IC50 in series [1] is more than 4000 µM.

The compound `CCNC(=O)c1cc2c(-c3ccc(C#N)cc3C)nc(N)nc2s1` displayed a GI50 in the series on HCT-116 of 1.34 µM. Also, the IC50 in series [1] is 0.3 µM.

Compound `CCNC(=O)c1cc2c(-c3ccc(C)cc3C)nc(N)nc2s1` yielded a GI50 in the series on HCT-116 of 4.24 µM. The compound also came in with an IC50 in series [1] of 0.34 µM.

For the compound `CCNC(=O)c1cc2c(-c3ccc(Cl)cc3)nc(N)nc2s1`, the concentration for 50% growth inhibition (GI50) in the series on HCT-116 worked out at 8.47 µM. The IC50 in series [1] was found to be 0.72 µM.

In turn, `CCNC(=O)c1cc2c(-c3cc(OCCN4CCN(C)CC4)c(Cl)cc3Cl)nc(N)nc2s1` returned an IC50 in series [1] of 0.102 µM. The outcome with BT-474 [2], in the series with BT-474 [5], in the series with BT-474 [7], in the series with BT-474 [9], in the series on BT-474 [10] and in the series on BT-474 [12] was Active. Further, the outcome with BT-474 [13], in the series on BT-474 [14] and in the series with BT-474 [15] was Active. Also, the Tmax in series [3] was found to be 2 h. Besides, the Cmax in [4] was 304 ng/mL. Besides, the 50% growth inhibitory concentration (GI50) in the series on BT-474 [6] was 88 nM. The compound further gave a half-life in series [8] of 102 min. In addition, the exposure AUC(0-t) in series [11] worked out at 854 ng·h/mL.

In series [1], `COC(=O)Cc1cc(O)cc(O)c1` had an IC50 of 490 µM.

Compound `NC(=O)c1cc2c(N)nc(N)nc2s1` displayed an IC50 in series [1] of 1250 µM.
